High-throughput results from PubChem BioAssay.
MEKK2 WT-MEK5: raises or lowers MEK5 binding to wildtype human MEKK2 PB1 domain | Q9Y2U5 | binding response (% of control), % at 10 µM | bead flow cytometry, Alexa488-MEK5 binding to MEKK2 WT; actives lie on both sides | actives 1.1% (n = 290,000); in the data active means binding response below about 67% or above about 130%
MEKK2 mut-MEK5: signal of MEK5 binding to mutant human MEKK2 PB1 domain | bead flow cytometry, Alexa488-MEK5 binding to MEKK2 mutant | percent response, % at 10 µM | actives 0.35% (n = 290,000); in the data active means percent response above about 24%, passing the limit was not always enough
VIM-2 inhibitor: blocks Pseudomonas aeruginosa VIM-2 metallo-beta-lactamase; purified VIM-2, nitrocefin hydrolysis, epi-absorbance fluorescence; inhibition, % at 5.6 µM; AID 1527; actives 0.89% (n = 290,000);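 active means inhibition above the mean of all tested compounds plus 3 SD, cutoff set per screening run, cut at about 7.5% in these data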;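 further: red hydrolysis product quenches plate fluorescence so inhibitors raise well fluorescence; 0% = enzyme with DMSO and 100% = DMSO without enzyme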
IMP-1 inhibitor: blocks Pseudomonas aeruginosa IMP-1 metallo-beta-lactamase | purified IMP-1, nitrocefin hydrolysis, epi-absorbance fluorescence | inhibition, % at 5.6 µM | actives 0.45% (n = 290,000);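 active means inhibition above the mean plus 3 SD of all compounds in the same screening run, cut at about 4.5% in these data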;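 further: 0% = IMP-1 with DMSO and 100% = DMSO wells lacking enzyme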
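System: Purified recombinant IMP-1 metallo-beta-lactamase enzyme | Measured by: Fluorescence quenching readout, ex 480/em 530 nm | Replication: Singlicate | Incubation: 15 min preincubation plus 25 min reaction at 25 °C | Evaluation: Percent inhibition from optical density relative to buffer-blank wells | Benchmarks: DMSO with and without IMP-1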
MEKK3 PB1 HTS: raises or lowers MEK5 binding to the human MEKK3 PB1 domain; Q99759; bead-based flow cytometry, Alexa488-MEK5 binding to MEKK3; actives lie on both sides; 0 = blocked by unlabeled MEK5, 100 = vehicle; binding response (% of control), % at 10 µM; actives 1.4% (n = 290,000); AID 1529;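 active means binding response more than 3 SD above or below the average of its plate-row segment, actives on both sides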;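 further: Alexa488 bead fluorescence after subtracting the streptavidin-only scavenger bead signal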
Target sequence (Q99759 whole entry, looked up, the tested form may be a part): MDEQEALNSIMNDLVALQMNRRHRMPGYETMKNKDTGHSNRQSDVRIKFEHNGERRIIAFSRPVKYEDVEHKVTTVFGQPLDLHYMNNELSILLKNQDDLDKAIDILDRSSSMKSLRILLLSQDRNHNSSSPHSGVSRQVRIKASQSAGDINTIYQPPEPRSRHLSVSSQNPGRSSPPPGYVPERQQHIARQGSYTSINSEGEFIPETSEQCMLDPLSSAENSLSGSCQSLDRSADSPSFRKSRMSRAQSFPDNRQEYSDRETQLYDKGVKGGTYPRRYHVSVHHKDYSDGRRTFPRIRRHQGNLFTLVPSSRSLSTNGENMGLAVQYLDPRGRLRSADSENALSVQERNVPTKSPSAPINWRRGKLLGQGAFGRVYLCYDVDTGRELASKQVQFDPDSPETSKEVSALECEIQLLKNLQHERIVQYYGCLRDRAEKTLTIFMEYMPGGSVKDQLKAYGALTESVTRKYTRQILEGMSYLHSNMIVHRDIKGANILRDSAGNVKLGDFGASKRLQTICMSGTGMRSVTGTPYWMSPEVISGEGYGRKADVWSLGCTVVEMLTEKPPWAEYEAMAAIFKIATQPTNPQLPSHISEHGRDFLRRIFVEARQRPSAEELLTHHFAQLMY
* hit, by the source's call; [ ] = another dose, or the depositor's remark. The list is not random: actives were taken first. Their share in the collection is about 3.4%.

How did Cc1ccc(Nc2c(-c3ccc(N4CCOCC4)cc3)nc3ncccn23)cc1 do in these assays?
MEKK2 WT-MEK5: 94; MEKK2 mut-MEK5: -5; VIM-2 inhibitor: -4; IMP-1 inhibitor: -3; MEKK3 PB1 HTS: 104

What do the screens show for `Cc1cc2c(cc1C)NC(CC(=O)NCc1ccccc1)C(=O)N2` (stereo not drawn)?
MEKK2 WT-MEK5: 107; MEKK2 mut-MEK5: 6; VIM-2 inhibitor: -4; IMP-1 inhibitor: -1; MEKK3 PB1 HTS: 109

What do the screens show for `CCCNC(=S)Nc1ccc(Cl)cc1C`?
MEKK2 WT-MEK5: 115; MEKK2 mut-MEK5: 3; VIM-2 inhibitor: -5; IMP-1 inhibitor: -5; MEKK3 PB1 HTS: 103

Results for CCCCCCCCOC(=O)c1c(CSC(=N)N)n(C)c2cc(Br)c(OC(C)=O)cc12 ?
MEKK2 WT-MEK5: 281*; MEKK2 mut-MEK5: 136*; VIM-2 inhibitor: -1; IMP-1 inhibitor: -2; MEKK3 PB1 HTS: 105

Results for Cc1cc(C)nc(-n2ncc3c2CC(c2ccccc2)CC3=O)n1 (stereo not drawn) ?
MEKK2 WT-MEK5: 120; MEKK2 mut-MEK5: 12; VIM-2 inhibitor: 4; IMP-1 inhibitor: 0; MEKK3 PB1 HTS: 104

What do the screens show for `Cc1ccc(S(=O)(=O)Oc2ccccc2/C=N/NC(N)=S)cc1`?
MEKK2 WT-MEK5: 97; MEKK2 mut-MEK5: -3; VIM-2 inhibitor: -3; IMP-1 inhibitor: -3; MEKK3 PB1 HTS: 97

How did COc1cccc(/C=N/NC(=O)CCn2c3ccccc3c3ccccc32)c1 do in these assays?
MEKK2 WT-MEK5: 116; MEKK2 mut-MEK5: 19; VIM-2 inhibitor: -4; IMP-1 inhibitor: -6; MEKK3 PB1 HTS: 106

What do the screens show for `Cc1ccccc1OCC(O)CN1CCN(CC(O)COc2ccccc2C)CC1` (stereo not drawn)?
MEKK2 WT-MEK5: 107; MEKK2 mut-MEK5: 6; VIM-2 inhibitor: -2; IMP-1 inhibitor: -2; MEKK3 PB1 HTS: 99

Results for Cc1[nH]c2ccc(-c3n[nH]c(=S)n3-c3ccccc3)cc2c1C ?
MEKK2 WT-MEK5: 105; MEKK2 mut-MEK5: 1; VIM-2 inhibitor: 2; IMP-1 inhibitor: -2; MEKK3 PB1 HTS: 95

What do the screens show for `O=C(/C=C/c1ccco1)Nc1ccc2c(c1)OCO2`?
MEKK2 WT-MEK5: 99; MEKK2 mut-MEK5: -5; VIM-2 inhibitor: -2; IMP-1 inhibitor: -3; MEKK3 PB1 HTS: 100

What do the screens show for `O=C(NCCCc1ccccc1)c1cccs1`?
MEKK2 WT-MEK5: 84; MEKK2 mut-MEK5: -11; VIM-2 inhibitor: -1; IMP-1 inhibitor: -1; MEKK3 PB1 HTS: 87

How did CSc1c(CC(=O)Nc2ccccc2C(F)(F)F)n(Cc2ccccc2)c2ccccc12 do in these assays?
MEKK2 WT-MEK5: 88; MEKK2 mut-MEK5: 3; VIM-2 inhibitor: -3; IMP-1 inhibitor: -3; MEKK3 PB1 HTS: 94

Results for O=C(CSc1ccc(-c2ccco2)nn1)NCc1ccc(F)cc1 ?
MEKK2 WT-MEK5: 100; MEKK2 mut-MEK5: 0; VIM-2 inhibitor: -4; IMP-1 inhibitor: -3; MEKK3 PB1 HTS: 112

What do the screens show for `N=C1C(c2nc3ccccc3s2)=C(O)CN1Cc1ccco1`?
MEKK2 WT-MEK5: 98; MEKK2 mut-MEK5: -3; VIM-2 inhibitor: 0; IMP-1 inhibitor: -3; MEKK3 PB1 HTS: 106

How did Cc1ccc(/C=N/Nc2ccnc3cc(Cl)ccc23)c(C)c1 do in these assays?
MEKK2 WT-MEK5: 167*; MEKK2 mut-MEK5: 30; VIM-2 inhibitor: -2; IMP-1 inhibitor: -3; MEKK3 PB1 HTS: 101

Results for CCC(=O)Nc1cc(Cl)ccc1C(=O)O ?
MEKK2 WT-MEK5: 107; MEKK2 mut-MEK5: 2; VIM-2 inhibitor: -5; IMP-1 inhibitor: -4; MEKK3 PB1 HTS: 105

Results for COc1ccc(Sc2nc3ccccc3n3c(C(F)(F)F)nnc23)cc1 ?
MEKK2 WT-MEK5: 92; MEKK2 mut-MEK5: -1; VIM-2 inhibitor: -1; IMP-1 inhibitor: 1; MEKK3 PB1 HTS: 99

How did CCc1ccc(CN(Cc2cccnc2)C(=O)/C=C/c2ccc(OC)cc2)cc1 do in these assays?
MEKK2 WT-MEK5: 138*; MEKK2 mut-MEK5: 32*; VIM-2 inhibitor: -4; IMP-1 inhibitor: -2; MEKK3 PB1 HTS: 108

How did Cc1cc(/C=C2\SC(=S)NC2=O)c(C)n1-c1ccc(O)cc1 do in these assays?
MEKK2 WT-MEK5: 99; MEKK2 mut-MEK5: 15; VIM-2 inhibitor: 8.1*; IMP-1 inhibitor: -1; MEKK3 PB1 HTS: 117

How did CCN1CCCC1CNC(=O)c1cc2c(C)nc3ccccc3c2o1 (stereo not drawn) do in these assays?
MEKK2 WT-MEK5: 114; MEKK2 mut-MEK5: 10; VIM-2 inhibitor: 8.2*; IMP-1 inhibitor: 1; MEKK3 PB1 HTS: 104

What do the screens show for `Cn1c(C(=O)N2CCN(C(=O)c3ccco3)CC2)cc2c(=O)n(C)c3ccccc3c21`?
MEKK2 WT-MEK5: 98; MEKK2 mut-MEK5: 1; VIM-2 inhibitor: 11*; IMP-1 inhibitor: -2; MEKK3 PB1 HTS: 96

What do the screens show for `COc1ccc(OC)c(C2C(C(=O)c3ccc(C)o3)=C(O)C(=O)N2CCN2CCOCC2)c1` (stereo not drawn)?
MEKK2 WT-MEK5: 101; MEKK2 mut-MEK5: -2; VIM-2 inhibitor: -2; IMP-1 inhibitor: -1; MEKK3 PB1 HTS: 96

How did Cn1cc(-c2nnc(-c3ccccc3)o2)c2ccccc21 do in these assays?
MEKK2 WT-MEK5: 104; MEKK2 mut-MEK5: 2; VIM-2 inhibitor: 0; IMP-1 inhibitor: 4.9*; MEKK3 PB1 HTS: 104

Results for CCS(=O)(=O)Nc1cccc(C2=NN(S(=O)(=O)CC)C(c3cccs3)C2)c1 (stereo not drawn) ?
MEKK2 mut-MEK5: 32*; VIM-2 inhibitor: -4; IMP-1 inhibitor: -3; MEKK3 PB1 HTS: 17*[inhibitor]

Results for O=C(O)Cc1csc(-c2ccccc2)n1 ?
MEKK2 WT-MEK5: 98; MEKK2 mut-MEK5: -1; VIM-2 inhibitor: -1; IMP-1 inhibitor: -1; MEKK3 PB1 HTS: 99

Results for CNC(=O)/C(C#N)=C/c1c(N2CCCCCC2)nc2ccccn2c1=O ?
MEKK2 WT-MEK5: 103; MEKK2 mut-MEK5: 1; VIM-2 inhibitor: 8.1*; IMP-1 inhibitor: -2; MEKK3 PB1 HTS: 105

How did CCC1=NN2C(=N)/C(=C\c3ccc(OCCOc4ccc(NC(C)=O)cc4)cc3)C(=O)N=C2S1 do in these assays?
MEKK2 WT-MEK5: 100; MEKK2 mut-MEK5: 16; VIM-2 inhibitor: 10*; IMP-1 inhibitor: -3; MEKK3 PB1 HTS: 100

How did O=C1c2cccc3cccc(c23)C(=O)N1c1ccc(O)cc1 do in these assays?
MEKK2 WT-MEK5: 106; MEKK2 mut-MEK5: 4; VIM-2 inhibitor: 8.4*; IMP-1 inhibitor: -3; MEKK3 PB1 HTS: 104

What do the screens show for `Cc1cccc(N2CCN(C(=O)Cc3ccc(Br)cc3)CC2)c1C`?
MEKK2 WT-MEK5: 110; MEKK2 mut-MEK5: 5; VIM-2 inhibitor: -2; IMP-1 inhibitor: -2; MEKK3 PB1 HTS: 109

Results for Cc1cccn2c(=O)c(C(=O)NCCCN3CCCCC3C)c(O)nc12 (stereo not drawn) ?
MEKK2 WT-MEK5: 102; MEKK2 mut-MEK5: 2; VIM-2 inhibitor: 9.5*; IMP-1 inhibitor: -2; MEKK3 PB1 HTS: 102

Results for CCCCn1c(N)c(Sc2ccccc2)c(=O)[nH]c1=O ?
MEKK2 WT-MEK5: 100; MEKK2 mut-MEK5: -5; VIM-2 inhibitor: -1; IMP-1 inhibitor: 5.0*; MEKK3 PB1 HTS: 99

How did Cc1nn(C(C)C)c(C)c1CN1CCC(C(=O)Nc2cccc(-c3cccc(F)c3)c2)CC1 do in these assays?
MEKK2 WT-MEK5: 135*; MEKK2 mut-MEK5: 9; VIM-2 inhibitor: 0; IMP-1 inhibitor: -1; MEKK3 PB1 HTS: 99
